Data set [1] can be described thus: Cytotoxicity expressed as the concentration that inhibited incorporation of [3H]thymidine into cellular DNA of human cervical cells (CaSki). It counts as functional, cell-based. In a few lines: (§1)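 Exponentially growing tumour cells, 1-1.5 × 10⁴ cells/well, in RPMI with 10% bovine serum plus penicillin/streptomycin, exposed 72 h (37 °C, 5% CO₂) to a drug concentration series. Drugs were dissolved in DMSO (≤0.5% final) or in medium. [³H]thymidine incorporation into DNA was read after PBS wash and trypsin harvest. IC50 was interpolated from log dose-response curves, as means of 1-3 experiments in triplicate.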

Data set [2] relates to HepG2. The data set is described as follows: Cytotoxicity expressed as the concentration that inhibited incorporation of [3H]-thymidine into cellular DNA of human hepatocellular cells (HepG2). It counts as functional, cell-based. In a few lines:
as §1

In data set [3] the test system is HepG2. The data set is described as follows: Cytotoxicity in the presence of beta-Glucuronidase (betaG, 5 micro g/ml) towards human hepatocellular cells (HepG2). Type of data set: functional, cell-based. In a few lines: (§2)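 Same 72 h [³H]thymidine-incorporation assay (1-1.5 × 10⁴ cells/well in RPMI/10% bovine serum, 37 °C, 5% CO₂), with β-glucuronidase added at 5 µg/mL alongside the drug concentration series. Controls were medium or 0.5% DMSO. IC50 was interpolated from log dose-response curves, as means of 1-3 experiments in triplicate.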

The test system of data set [4] is HT-29. The data set is described as follows: Cytotoxicity in the presence of beta-Glucuronidase (betaG, 5 micro g/ml) towards human colorectal cells (HT-29). Type of data set: functional, cell-based. The gist of the method:
as §2

A short description of data set [5]: Cytotoxicity in the presence of beta-Glucuronidase (betaG, 5 micro g/ml) towards human cervical cells(CaSki). Type of data set: functional, cell-based. In a few lines: as §2
The nature of data set [6]: Solubility is determined at pH 4.0. Type of data set: physicochemical. To be noted: buffer. In a few lines: (§3)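 Excess solid was equilibrated 24 h at 25 °C in 100 mM phosphate buffer pH 4.0, or in βG buffer (acetic acid/bis-tris/triethanolamine) pH 7.0. Samples were filtered through 0.22 µm, diluted in mobile phase and quantified by C18 HPLC (45% MeOH/25 mM phosphate pH 2.55, fluorescence ex 397/em 482 nm) against calibration curves. Values are in mg/mL.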

For data set [7], the system named is COLO 205. The data set is described as follows: Cytotoxicity expressed as the concentration that inhibited incorporation of [3H]thymidine into cellular DNA of human colorectal cells (COLO 205). Type of data set: functional, cell-based. In a few lines:
as §1

Data set [8] concerns COLO 205. The data set is described as follows: Cytotoxicity in the presence of beta-Glucuronidase (betaG, 5 micro g/ml) towards human colorectal cells(COLO 205). Type of data set: functional, cell-based. In a few lines:
as §2

For data set [9], the system named is HT-29. The data set is described as follows: Cytotoxicity expressed as the concentration that inhibited incorporation of [3H]thymidine into cellular DNA of human colorectal cells (HT-29). Type of data set: functional, cell-based. The gist of the method: as §1
A short description of data set [10]: Percentage of compound converted to 9-aminocamptothecin for hydrolysis by beta-Glucuronidase( incubated at pH 7.0 for 2 hr at 37 degrees Celsius at the concentration 0.1 ug/mL). It counts as ADME. The settings on record: buffer, pH 7, 2 h. The gist of the method: (§4)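 The reaction was quenched with ice-cold MeOH/5% H₃PO₄ (6/1) and centrifuged. Supernatant was analysed by reversed-phase C18 HPLC with fluorescence detection (ex 397/em 482 nm) to give the % converted to 9-aminocamptothecin.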

Data set [11] is described as follows: Percentage of compound converted to 9-aminocamptothecin for hydrolysis by beta-Glucuronidase( incubated at pH 7.0 for 2 h at 37 degrees Celsius at the concentration 0.05 ug/mL). Type of data set: ADME. The settings on record: buffer, pH 7, 2 h. The gist of the method: as §4
A short description of data set [12]: Percentage of compound converted to 9-aminocamptothecin for hydrolysis by beta-Glucuronidase(incubated at pH 7.0 for 2 hr at 37 degrees Celsius at the concentration 0.5 ug/mL). It counts as ADME. To be noted: buffer, pH 7, 2 h. The gist of the method:
as §4

In data set [13] the test system is NCI-H928. The data set is described as follows: Cytotoxicity expressed as the concentration that inhibited incorporation of [3H]-thymidine into cellular DNA of human lung carcinoma cells (H928). It counts as functional, cell-based. In a few lines: as §1
Data set [14] can be described thus: Solubility is determined at pH 7.0. Type of data set: physicochemical. To be noted: buffer. The gist of the method: as §3
Data set [15] has as its system NCI-H928. The data set is described as follows: Cytotoxicity in the presence of beta-Glucuronidase (betaG, 5 micro g/ml) towards human lung carcinoma cells (H928). It counts as functional, cell-based. In a few lines: as §2
Data set [16] in a line: Percentage of compound converted to 9-aminocamptothecin for hydrolysis by beta-Glucuronidase( incubated at pH 7.0 for 2 hr at 37 degrees Celsius at the concentration 0.01 ug/mL). Type of data set: ADME. The settings on record: buffer, pH 7, 2 h. In a few lines:
as §4

Data set [17] concerns HepG2. The data set is described as follows: Cytotoxicity expressed as the concentration that inhibited incorporation of [3H]thymidine into cellular DNA of human hepatocellular cells (HepG2). It counts as functional, cell-based. The gist of the method: as §1

In ChEMBL document CHEMBL1132107, “Design and synthesis of water-soluble glucuronide derivatives of camptothecin for cancer prodrug monotherapy and antibody-directed enzyme prodrug therapy (ADEPT)” (J Med Chem, 1999) one finds IC50, solubility and Conversion data, which are given here for four compounds.

Molecules are shown by their SMILES. In brackets after ≈: the same amount, converted by molar mass.

One may read the IC50 as the point on the concentration scale where inhibition reaches its midpoint.

As to `CC[C@@]1(O)C(=O)OCc2c1cc1n(c2=O)Cc2cc3c(NC(=O)OCc4ccc(O[C@@H]5O[C@H](C(=O)[O-])[C@@H](O)[C@H](O)[C@H]5O)cc4)cccc3nc2-1.[K+]`, the IC50 in data set [1] was found to be 510 nM; in the data set with HepG2 [2], 280 nM; in the data set on HepG2 [3], 6.7 nM; in the data set on HT-29 [4] (Homo sapiens, HT-29), 11 nM; in data set [5] (Homo sapiens) it was 9.1 nM; with COLO 205 [7] (colo 205), 460 nM. The IC50 with COLO 205 [8] (Homo sapiens, COLO 205) came out at 8.2 nM. Moreover, in [6], the solubility amounted to 25000 µg/mL.
Regarding `CC[C@@]1(O)C(=O)OCc2c1cc1n(c2=O)Cc2cc3c(NC(=O)OCc4ccc(O[C@@H]5O[C@H](C(=O)O)[C@@H](O)[C@H](O)[C@H]5O)cc4)cccc3nc2-1`, the IC50 came to 190 nM in data set [1]; 150 nM in the data set with HT-29 [9]; 2.9 nM with HepG2 [3]; 6.6 nM with HT-29 [4] (ht-29); 7.8 nM in data set [5]; 300 nM with NCI-H928 [13]. In addition, the IC50 worked out at 7.9 nM in the data set on NCI-H928 [15], 200 nM in the data set with COLO 205 [7] (colo 205), 8 nM in the data set on COLO 205 [8] (colo 205) and 110 nM with HepG2 [17]. For the same compound, the Conversion in [10] is given as 98%; in data set [11] it was 92%; in data set [12] it was 92%; in data set [16], 45%. Further, the solubility stood at 500 µg/mL (≈ 725 µM) in [6] and 110 mg/kg in data set [14].
Regarding `CC[C@@]1(O)C(=O)OCc2c1cc1n(c2=O)Cc2cc3c(N)cccc3nc2-1` [9-AMINOCAMPTOTHECIN], the half-inhibitory concentration (IC50) stood at 8.5 nM in [1] (Homo sapiens); 7.4 nM with HT-29 [9]; 7.9 nM in the data set on NCI-H928 [13]; 6.6 nM in the data set with COLO 205 [7] (Homo sapiens, COLO 205); 3.5 nM with HepG2 [17]. For the same compound, the results for the solubility in [6] and in data set [14] were 6 µg/mL (≈ 16.5 µM) and 60 µg/mL (≈ 165 µM), respectively.
With `CC[C@@]1(O)C(=O)OCc2c1cc1n(c2=O)Cc2cc3ccccc3nc2-1` [CAMPTOTHECIN], the IC50 in [1] (Homo sapiens) was found to be 8.5 nM; in the data set on NCI-H928 [13], 7.8 nM; in the data set on COLO 205 [7] (Homo sapiens, COLO 205) it was 5.4 nM; in the data set on HepG2 [17], 6.3 nM.
